Source: ChEMBL document CHEMBL1141414, “Inhibitors of bacterial cystathionine beta-lyase: leads for new antimicrobial agents and probes of enzyme structure and function” (J Med Chem, 2007)
Converted amounts (≈) assume the structure as drawn.

Key:
[1] = tested on: Escherichia coli; assay: Antibacterial activity against Escherichia coli ATCC 25922 in absence of methionine; type: functional
[2] = tested on: Candida albicans; assay: Antifungal activity against Candida albicans ATCC 90028; type: functional
[3] = biological target: T1, Cystathionine beta-lyase MetC (Escherichia coli K-12, UniProt P06721); assay: Inhibition of Escherichia coli CBL
T1 sequence (P06721 whole entry): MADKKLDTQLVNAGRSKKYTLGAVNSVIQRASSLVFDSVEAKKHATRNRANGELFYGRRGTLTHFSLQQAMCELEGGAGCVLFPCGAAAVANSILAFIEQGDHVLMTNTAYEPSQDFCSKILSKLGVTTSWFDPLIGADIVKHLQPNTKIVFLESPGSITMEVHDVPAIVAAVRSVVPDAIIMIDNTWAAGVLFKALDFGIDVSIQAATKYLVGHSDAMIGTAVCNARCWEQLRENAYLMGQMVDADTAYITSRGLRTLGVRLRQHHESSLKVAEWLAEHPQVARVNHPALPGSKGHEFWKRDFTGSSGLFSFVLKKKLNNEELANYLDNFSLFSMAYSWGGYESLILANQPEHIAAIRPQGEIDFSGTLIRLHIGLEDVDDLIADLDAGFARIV
In short: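 Purified E. coli CBL (24 nM) in 50 mM TAPS pH 8.5 with 1 mM DTNB, preincubated 10 min at room temperature with inhibitor in DMSO (5% final). Reaction started with 100 µM cystathionine; homocysteine formation followed at 412 nm for 4 min, rate taken from 30-200 s slope. IC50 fitted as a four-parameter logistic from 12 concentrations, triplicate.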

[4] = tested on: Escherichia coli; assay: Antibacterial activity against Escherichia coli ATCC 25922 in presence of methionine; type: functional

MIC [1]	MIC [2]	IC50 [3]	MIC [4]	SMILES
32 µg/mL (≈ 134 µM)	> 128 µg/mL	25 µM	64 µg/mL	NNC(=O)CNC(=O)c1ccc([N+](=O)[O-])cc1
> 128 µg/mL	> 128 µg/mL	0.65 µM	> 128 µg/mL	COc1c(F)c(F)cc(C(=O)NCC(=O)NN)c1F
32 µg/mL (≈ 112 µM)	16 µg/mL (≈ 56.1 µM)	0.28 µM	64 µg/mL	Cc1ccccc1NC(=O)C(C(F)(F)F)C(F)(F)F
32 µg/mL (≈ 172 µM)	128 µg/mL (≈ 687 µM)	2.2 µM	64 µg/mL	Cc1ccc(S(=O)(=O)NN)cc1
		1.8 µM		NNS(=O)(=O)c1ccc(Cl)c(Cl)c1
> 128 µg/mL	> 128 µg/mL	60 µM	> 128 µg/mL	COc1cccc(OC)c1C(=O)NCC(=O)NN
> 128 µg/mL	> 128 µg/mL	37 µM	> 128 µg/mL	NNC(=O)CNC(=O)c1cccc(C(F)(F)F)c1
128 µg/mL (≈ 452 µM)	> 128 µg/mL	5.9 µM	128 µg/mL	NNC(=O)CNC(=O)c1cc([N+](=O)[O-])cc([N+](=O)[O-])c1
		500 µM		NNC(=O)CNC(=O)Cc1cccc2ccccc12
> 128 µg/mL	> 128 µg/mL	2.7 µM	> 128 µg/mL	O=C(CSc1nccc(-c2cccs2)n1)c1cc(-c2ccc(Cl)c(Cl)c2)no1
		9 µM		N#CC(C#N)=C1c2cc(S(=O)(=O)Oc3ccccc3)cc([N+](=O)[O-])c2-c2c1cc(S(=O)(=O)Oc1ccccc1)cc2[N+](=O)[O-]
		6.9 µM		NNS(=O)(=O)c1ccc(Cl)s1
128 µg/mL (≈ 490 µM)	> 128 µg/mL	15 µM	128 µg/mL	NNC(=O)CNC(=O)c1ccc(C(F)(F)F)cc1
128 µg/mL (≈ 573 µM)	> 128 µg/mL	82 µM	128 µg/mL	NNC(=O)CNC(=O)c1cc(N)cc(N)c1
64 µg/mL (≈ 128 µM)	> 128 µg/mL	0.53 µM	64 µg/mL	O=C(OCc1ccccc1Br)c1cc([N+](=O)[O-])cc2c1-c1ccc([N+](=O)[O-])cc1/C2=N/O
		6 µM		NNS(=O)(=O)c1cccc2c(N)cccc12
> 128 µg/mL	> 128 µg/mL	0.079 µM	> 128 µg/mL	NNC(=O)CNC(=O)c1ccccc1C(F)(F)F
32 µg/mL (≈ 125 µM)	> 128 µg/mL	3.4 µM	32 µg/mL	NNS(=O)(=O)c1ccc(-c2ccccn2)s1
> 128 µg/mL	> 128 µg/mL	560 µM	> 128 µg/mL	NNC(=O)CNC(=O)c1cc2ccccc2cc1N
64 µg/mL (≈ 263 µM)	> 128 µg/mL	34 µM	64 µg/mL	CC(=O)NCc1ccc(S(=O)(=O)NN)cc1
16 µg/mL (≈ 67.2 µM)	128 µg/mL (≈ 537 µM)	4.5 µM	16 µg/mL	NNC(=O)CNC(=O)c1ccccc1[N+](=O)[O-]
> 128 µg/mL	> 128 µg/mL	200 µM	> 128 µg/mL	Cc1ccc2nc(-c3ccc(NC(=O)c4ccc(Cl)cc4)cc3)sc2c1
> 128 µg/mL	> 128 µg/mL	16 µM	> 128 µg/mL	Cc1ccc2nc(-c3ccc(NC(=O)Nc4ccc(Cl)cc4)cc3)sc2c1
